Source: ChEMBL document CHEMBL1140245, “Identification of antitumor activity of pyrazole oxime ethers” (Bioorg Med Chem Lett, 2005)
Values after ≈ are worked out from the molar mass of the structure shown.

Columns and labels:
[1] = tested on: HCT-15; assay: Cytotoxic activity against HCT15 cell line (human colon solid tumor cell line); type: functional, cell-based; conditions: Homo sapiens, HCT-15; read-out: IC50
[2] = tested on: XF498; assay: Cytotoxic activity against XF498 cell line (human CNS solid tumor); type: functional, cell-based; conditions: Homo sapiens, XF498; read-out: IC50
[3] = tested on: SK-MEL-2; assay: Cytotoxic activity against SKMEL-2 cell line; type: functional, cell-based, Homo sapiens; conditions: Homo sapiens, SK-MEL-2; read-out: IC50
[4] = tested on: SK-OV-3; assay: Cytotoxic activity against SKOV-3 cell line (human solid ovarian tumor cell line); type: functional, cell-based; conditions: Homo sapiens, SK-OV-3; read-out: IC50
[5] = tested on: A549; assay: Cytotoxic activity against A549 cell line (non-small cell lung carcinoma); type: functional, cell-based, Homo sapiens; conditions: Homo sapiens, A549; read-out: IC50
[6] = tested on: HepG2; assay: In vitro antiproliferative activity against HepG2 cell line (human liver tumor) at 1 uM concentration; type: functional
Method in brief: (§1)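 Each cell line was exposed to test compound at a single concentration of 1 µM, and activity was reported as percent inhibition.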

[7] = tested on: MCF7; assay: In vitro antiproliferative activity against MCF-7 cell line (human breast tumor) at 1 uM concentration; type: functional; method in brief: as §1
[8] = tested on: A549; assay: In vitro antiproliferative activity against A549 cell line (human lung tumor) at 1 uM concentration; type: functional; method in brief: as §1
[9] = tested on: MKN-45; assay: In vitro antiproliferative activity against MKN45 cell line (human stomach tumor) at 1 uM concentration; type: functional; method in brief: as §1

Compound: Cc1nn(C)c(Oc2ccc(Cl)cc2)c1/C=N/OCc1ccc(C(=O)OC(C)(C)C)cc1
- IC50 [1]: 0.01 µg/mL (≈ 0.0219 µM)
- IC50 [2]: 0.02 µg/mL (≈ 0.0439 µM)
- IC50 [3]: 18.8 µg/mL (≈ 41.2 µM)
- IC50 [4]: 0.28 µg/mL (≈ 0.614 µM)
- IC50 [5]: 0.1 µg/mL (≈ 0.219 µM)

Compound: Cc1ccc(CO/N=C/c2c(C)nn(C)c2Oc2ccc(Cl)cc2)cc1
- inhibition at 1 µM [6]: 31.3%
- inhibition at 1 µM [7]: 30.7%
- inhibition at 1 µM [8]: 50%
- inhibition at 1 µM [9]: 30.4%

Compound: Cc1nn(C)c(Oc2ccccc2)c1/C=N/OCCN1CCOCC1
- inhibition at 1 µM [6]: -40.5%
- inhibition at 1 µM [7]: 5.4%
- inhibition at 1 µM [8]: -19.4%
- inhibition at 1 µM [9]: -28%

Compound: Cc1nn(C)c(Oc2ccccc2)c1/C=N/OCCN1CCN(Cc2ccc(C(F)(F)F)cc2)CC1
- inhibition at 1 µM [6]: 14.4%
- inhibition at 1 µM [7]: 37.7%
- inhibition at 1 µM [8]: 39.7%
- inhibition at 1 µM [9]: 15.4%

Compound: Cc1nn(-c2ccccn2)c(Oc2ccccc2)c1/C=N/OCc1ccc(C(=O)OC(C)(C)C)cc1
- inhibition at 1 µM [6]: -25.1%
- inhibition at 1 µM [7]: -14.8%
- inhibition at 1 µM [8]: -9.1%
- inhibition at 1 µM [9]: -9.8%

Compound: Cc1nn(C)c(Oc2ccccc2)c1/C=N/OCCN1CCCCC1
- inhibition at 1 µM [6]: -29%
- inhibition at 1 µM [7]: 3.2%
- inhibition at 1 µM [8]: -9.9%
- inhibition at 1 µM [9]: -22.5%

Compound: Cc1ccc(CO/N=C/c2c(C)nn(C)c2Oc2ccccc2)cc1
- inhibition at 1 µM [6]: 8.4%
- inhibition at 1 µM [7]: 38.2%
- inhibition at 1 µM [8]: 29.1%
- inhibition at 1 µM [9]: 17.9%

Compound: Cc1nn(-c2ccccc2)c(Oc2ccc(Cl)cc2)c1/C=N/OCc1ccc(C(=O)OC(C)(C)C)cc1
- inhibition at 1 µM [6]: -31.1%
- inhibition at 1 µM [7]: -8.4%
- inhibition at 1 µM [8]: -6.1%
- inhibition at 1 µM [9]: -9.9%

Compound: Cc1nn(C)c(-n2cccn2)c1/C=N/OCc1ccc(C(=O)OC(C)(C)C)cc1
- IC50 [1]: 3.63 µg/mL (≈ 9.18 µM)
- IC50 [2]: 5.51 µg/mL (≈ 13.9 µM)
- IC50 [3]: 28.8 µg/mL (≈ 72.8 µM)
- IC50 [4]: 9.63 µg/mL (≈ 24.4 µM)
- IC50 [5]: 2.49 µg/mL (≈ 6.3 µM)

Compound: CC(C)c1nn(-c2ccccc2)c(Oc2ccc(Cl)cc2)c1/C=N/OCc1ccc(C(=O)OC(C)(C)C)cc1
- inhibition at 1 µM [6]: -14.7%
- inhibition at 1 µM [7]: -4.9%
- inhibition at 1 µM [8]: -10%
- inhibition at 1 µM [9]: -27%

Compound: COC(=O)c1ccc(CO/N=C/c2c(C)nn(C)c2Oc2ccc(Cl)cc2)cc1
- inhibition at 1 µM [6]: 20.3%
- inhibition at 1 µM [7]: 33.6%
- inhibition at 1 µM [8]: 49.9%
- inhibition at 1 µM [9]: 26.1%

Compound: CCOC(=O)c1ccc(CO/N=C/c2c(C)nn(C)c2Oc2ccc(Cl)cc2)cc1
- inhibition at 1 µM [6]: 27.4%
- inhibition at 1 µM [7]: 33.9%
- inhibition at 1 µM [8]: 48.2%
- inhibition at 1 µM [9]: 20.9%

Compound: Cc1nn(C)c(Oc2ccccc2)c1/C=N/OCc1cccc(-c2ccccc2)c1C
- inhibition at 1 µM [6]: -13.2%
- inhibition at 1 µM [7]: 24.4%
- inhibition at 1 µM [8]: 5%
- inhibition at 1 µM [9]: -12.1%

Compound: Cc1nn(C)c(N2CCOCC2)c1/C=N/OCc1ccc(C(=O)OC(C)(C)C)cc1
- IC50 [1]: 1.83 µg/mL (≈ 4.41 µM)
- IC50 [2]: 1.04 µg/mL (≈ 2.51 µM)
- IC50 [3]: 16.7 µg/mL (≈ 40.3 µM)
- IC50 [4]: 8.87 µg/mL (≈ 21.4 µM)
- IC50 [5]: 0.39 µg/mL (≈ 0.941 µM)

Compound: Cc1nn(C)c(Oc2ccccc2)c1/C=N/OCCN(C)C
- inhibition at 1 µM [6]: -36.1%
- inhibition at 1 µM [7]: 8.9%
- inhibition at 1 µM [8]: -5.9%
- inhibition at 1 µM [9]: -29%

Compound: Cc1nn(C)c(Oc2ccc(Cl)cc2)c1/C=N/OCc1ccc([N+](=O)[O-])cc1
- inhibition at 1 µM [6]: 18.4%
- inhibition at 1 µM [7]: 27.1%
- inhibition at 1 µM [8]: 39.6%
- inhibition at 1 µM [9]: 24.6%

Compound: Cc1nn(C)c(Oc2ccc(Cl)cc2)c1/C=N/OCc1ccc(C(F)(F)F)cc1
- inhibition at 1 µM [6]: 20.6%
- inhibition at 1 µM [7]: 16.4%
- inhibition at 1 µM [8]: 50.9%
- inhibition at 1 µM [9]: 27.6%

Compound: COc1cccc(CO/N=C/c2c(C)nn(C)c2Oc2ccccc2)c1
- inhibition at 1 µM [6]: -41.2%
- inhibition at 1 µM [7]: 8.4%
- inhibition at 1 µM [8]: 1%
- inhibition at 1 µM [9]: -19.6%
